# According to ChEMBL document CHEMBL4118159, “Discovery of tetrahydroindazoles as a novel class of potent and in vivo efficacious gamma secretase modulators” (Bioorg Med Chem, 2018):
# Tests used:
# Gamma-secretase [1] = experiment: Modulation of gamma secretase in human H4 cells expressing human wild type APP assessed as inhibition of amyloid beta 42 production after 22 hrs by electrochemiluminescence assay; format: cell-based
# Method in brief: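 H4 cells overexpressing human APPwt, 10,000/well, were exposed to compound 22 h at 37°C, 5% CO2. Supernatant was diluted with medium on an MSD anti-Aβ42 plate and detected with S-tag 6E10 (1:50, 1 h). Read-out was electrochemiluminescence.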
# [2] = Modulation of gamma secretase in rat E18 cells assessed as inhibition of amyloid beta 42 production after 22 hrs by electrochemiluminescence assay; format: cell-based
# Gamma-secretase [3] = experiment: Modulation of gamma-secretase in human E6 cells expressing HeLaTetON-NotchdeltaE-NLuc/CLuc-RBP assessed as notch cleavage after 16 hrs by bioluminescence assay; format: ADME, cell-based
# [4] = Protein binding in rat plasma at 1 uM after 5 hrs by equilibrium dialysis based LC-MS/MS analysis; format: ADME, cell-free; settings: read-out: PPB (converted)
# Method in brief: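 Equilibrium dialysis: rat EDTA plasma spiked to 1 µM final, dialysed against PBS with dextran (pH 7.4) across a 5–10 kDa membrane. Run 5 h at 37°C; both sides analyzed by HPLC-MS/MS.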
# [5] = Apparent permeability from apical to basolateral side in MDCK cells expressing human MDR1 at 1 uM at pH 7.4; format: ADME, cell-based, Canis lupus familiaris; settings: dog, MDCK-MDR1, pH 7.4
# Method in brief: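 MDCK-MDR1 monolayers; transport measured apical-to-basal and basal-to-apical at pH 7.4, 37°C, starting from 1 µM in the donor compartment; apparent permeability coefficients derived.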
# [6] = Efflux ratio of apparent permeability from […] in MDCK cells expressing human MDR1 at 1 uM at pH 7.4; format: ADME, cell-based, Canis lupus familiaris; settings: dog, pH 7.4, 1 µM
# Method in brief: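 MDCK-MDR1 monolayers, pH 7.4, 37°C; transport measured apical-to-basal and basal-to-apical from 1 µM initial donor concentration; apparent permeability coefficients derived for each direction, ratio taken.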
# hERG (KCNH2) [7] = biological target: T1, hERG (KCNH2) (Homo sapiens, UniProt Q12809); experiment: Inhibition of human ERG at 1 uM by patch clamp assay relative to control
# hERG (KCNH2) [8] = biological target: T1, hERG (KCNH2); experiment: Inhibition of human ERG at 10 uM by patch clamp assay relative to control
# Cytochrome P450 3A4 = Cytochrome P450 3A4 (Homo sapiens, UniProt P08684); experiment: Inhibition of CYP3A4 in human liver microsomes using testosterone as substrate in presence of NADPH by LC-MS/MS analysis; format: ADME
# Method in brief: (§1)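 Human pooled liver microsomes (0.1 mg/ml) at 37°C in 0.1 M Tris with 5 mM MgCl2. Substrates were dextromethorphan 7 µM (2D6), diclofenac 4 µM (2C9), (S)-mephenytoin 30 µM (2C19) and testosterone 60 µM (3A4). Test compound ran at five concentrations. Reactions were started with 1 mM NADPH and stopped by cooling to 8°C plus acetonitrile. Metabolite was read by LC-MS/MS against an isotope internal standard, relative to no-compound control.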
# Cytochrome P450 2D6 = Cytochrome P450 2D6 (Homo sapiens, UniProt P10635); experiment: Inhibition of CYP2D6 in human liver microsomes using dextromethorphan as substrate in presence of NADPH by LC-MS/MS analysis; format: ADME; method in brief: as §1
# Cytochrome P450 2C9 = Cytochrome P450 2C9 (Homo sapiens, UniProt P11712); experiment: Inhibition of CYP2C9 in human liver microsomes using diclofenac as substrate in presence of NADPH by LC-MS/MS analysis; format: ADME; method in brief: as §1
# Cytochrome P450 2C8 = biological target: T2, Cytochrome P450 2C8 (Homo sapiens, UniProt P10632); experiment: Inhibition of CYP2C8 in human liver microsomes in presence of NADPH by LC-MS/MS analysis; format: ADME
# T2 sequence (P10632 whole entry): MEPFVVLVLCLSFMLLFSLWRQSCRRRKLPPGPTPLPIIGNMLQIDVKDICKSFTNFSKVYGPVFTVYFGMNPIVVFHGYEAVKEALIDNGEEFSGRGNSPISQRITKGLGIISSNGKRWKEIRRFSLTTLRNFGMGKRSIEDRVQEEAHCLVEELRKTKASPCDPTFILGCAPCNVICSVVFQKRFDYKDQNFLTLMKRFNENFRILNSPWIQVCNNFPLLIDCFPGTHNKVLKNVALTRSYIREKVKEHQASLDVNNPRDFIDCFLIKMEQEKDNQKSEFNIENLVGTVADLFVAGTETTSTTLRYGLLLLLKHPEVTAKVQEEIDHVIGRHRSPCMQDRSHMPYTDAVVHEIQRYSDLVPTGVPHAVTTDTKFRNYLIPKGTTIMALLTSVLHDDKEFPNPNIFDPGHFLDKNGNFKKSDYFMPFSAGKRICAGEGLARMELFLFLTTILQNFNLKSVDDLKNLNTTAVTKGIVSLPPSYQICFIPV
# Cytochrome P450 2C19 = Cytochrome P450 2C19 (Homo sapiens, UniProt P33261); experiment: Inhibition of CYP2C19 in human liver microsomes using (S)-mephenytoin as substrate in presence of NADPH by LC-MS/MS analysis; format: ADME; method in brief: as §1
# [9] = Clearance in Han Wistar rat at 1 umol/kg, iv administered as bolus by LC/MS/MS analysis; format: ADME, organism-based; settings: in vivo
# Method in brief: (§2)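 Female fed Han Wistar rats received the compound as an i.v. solution. Blood was sampled at several time points and EDTA plasma prepared. Plasma levels were quantified by LC/MS/MS after acetonitrile precipitation, and PK parameters were calculated by non-compartmental analysis.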
# [10] = Mean residence time in Han Wistar rat at 1 umol/kg, iv administered as bolus by LC/MS/MS analysis; format: ADME, organism-based; settings: in vivo; method in brief: as §2
# [11] = Volume of distribution at steady state in Han Wistar rat at 1 umol/kg, iv administered as bolus by LC/MS/MS analysis; format: ADME, organism-based; settings: in vivo, read-out: Vdss; method in brief: as §2
# [12] = Drug uptake in Han Wistar rat plasma at 10 umol/kg, po administered via gavage measured 3 hrs post dose by LC/MS/MS analysis; format: ADME, organism-based
# Method in brief: (§3)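 Fasted female Han Wistar rats were dosed by oral gavage as a Natrosol suspension. Animals were sacrificed 3 h later and plasma and tissues collected and frozen. Concentrations were measured by LC/MS/MS after acetonitrile precipitation.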
# [13] = Drug uptake in Han Wistar rat brain at 10 umol/kg, po administered via gavage measured 3 hrs post dose by LC/MS/MS analysis; format: ADME, organism-based; settings: read-out: Drug uptake; method in brief: as §3
# [14] = Drug uptake in Han Wistar rat muscle at 10 umol/kg, po administered via gavage measured 3 hrs post dose by LC/MS/MS analysis; format: ADME, organism-based, Muscle tissue; settings: read-out: Drug uptake; method in brief: as §3
# [15] = Ratio of drug uptake in Han Wistar rat muscle to brain at 10 umol/kg, po administered via gavage measured 3 hrs post dose by LC/MS/MS analysis; format: ADME, organism-based; settings: in vivo
# Method in brief: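 Fasted female Han Wistar rats given 10 µmol/kg orally; sacrificed 3 h post dose, tissues collected and frozen; samples acetonitrile-precipitated, supernatant diluted 1:100 and quantified by LC-ESI-MS/MS; muscle-to-brain concentration ratio.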
# [16] = Ratio of drug uptake in Han Wistar rat brain to plasma at 10 umol/kg, po administered via gavage measured 3 hrs post dose by LC/MS/MS analysis; format: ADME, organism-based; method in brief: as §3
# [17] = Unbound brain concentration in rat brain at 30 mg/kg, po measured after 3 hrs by LC/MS/MS analysis; format: ADME, organism-based; settings: in vivo
# Method in brief: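 Unbound brain concentration estimated from unbound plasma exposure 3 h after oral dosing, assuming equal plasma–brain distribution. Plasma sampled after dosing in 0.5% Natrosol/0.01% Tween 80 and quantified by LC/MS/MS.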
# Rattus norvegicus [18] = experiment: In vivo modulation of gamma secretase in rat brain homogenate assessed as decrease in amyloid beta 42 levels at 25 mg/kg, po measured after 3 hrs by electrochemiluminescence assay relative to control; format: functional; design: scale not given: the % may be the effect or the level left
# Method in brief: (§4)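 Rats dosed orally with compound in 0.5% Natrosol/0.01% Tween 80, then anesthetized (Ketavet, Inactin i.p.) and decapitated 3 h later. Brain slices were homogenized in 20 mM Tris pH 8.5 + 0.2% Triton X-100 (5-fold v/w) and spun 1 h at 210,000 x g, 4°C. Aβ42 in the supernatant was read by MSD electrochemiluminescence with S-tag 4G8 detection.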
# Rattus norvegicus [19] = experiment: In vivo modulation of gamma secretase in rat brain homogenate assessed as decrease in amyloid beta 42 levels at 30 mg/kg, po measured after 3 hrs by electrochemiluminescence assay relative to control; format: functional; design: scale not given: the % may be the effect or the level left; method in brief: as §4
# Rattus norvegicus [20] = experiment: Decrease in total amyloid beta levels in rat brain homogenate at 30 mg/kg, po measured after 3 hrs by electrochemiluminescence assay relative to control; design: scale not given: the % may be the effect or the level left; settings: in vivo
# Rattus norvegicus [21] = experiment: Decrease in total amyloid beta 42 levels in rat brain homogenate at 30 mg/kg, po measured after 3 hrs by electrochemiluminescence assay relative to control; design: scale not given: the % may be the effect or the level left; settings: in vivo
# T1 sequence (Q12809 whole entry): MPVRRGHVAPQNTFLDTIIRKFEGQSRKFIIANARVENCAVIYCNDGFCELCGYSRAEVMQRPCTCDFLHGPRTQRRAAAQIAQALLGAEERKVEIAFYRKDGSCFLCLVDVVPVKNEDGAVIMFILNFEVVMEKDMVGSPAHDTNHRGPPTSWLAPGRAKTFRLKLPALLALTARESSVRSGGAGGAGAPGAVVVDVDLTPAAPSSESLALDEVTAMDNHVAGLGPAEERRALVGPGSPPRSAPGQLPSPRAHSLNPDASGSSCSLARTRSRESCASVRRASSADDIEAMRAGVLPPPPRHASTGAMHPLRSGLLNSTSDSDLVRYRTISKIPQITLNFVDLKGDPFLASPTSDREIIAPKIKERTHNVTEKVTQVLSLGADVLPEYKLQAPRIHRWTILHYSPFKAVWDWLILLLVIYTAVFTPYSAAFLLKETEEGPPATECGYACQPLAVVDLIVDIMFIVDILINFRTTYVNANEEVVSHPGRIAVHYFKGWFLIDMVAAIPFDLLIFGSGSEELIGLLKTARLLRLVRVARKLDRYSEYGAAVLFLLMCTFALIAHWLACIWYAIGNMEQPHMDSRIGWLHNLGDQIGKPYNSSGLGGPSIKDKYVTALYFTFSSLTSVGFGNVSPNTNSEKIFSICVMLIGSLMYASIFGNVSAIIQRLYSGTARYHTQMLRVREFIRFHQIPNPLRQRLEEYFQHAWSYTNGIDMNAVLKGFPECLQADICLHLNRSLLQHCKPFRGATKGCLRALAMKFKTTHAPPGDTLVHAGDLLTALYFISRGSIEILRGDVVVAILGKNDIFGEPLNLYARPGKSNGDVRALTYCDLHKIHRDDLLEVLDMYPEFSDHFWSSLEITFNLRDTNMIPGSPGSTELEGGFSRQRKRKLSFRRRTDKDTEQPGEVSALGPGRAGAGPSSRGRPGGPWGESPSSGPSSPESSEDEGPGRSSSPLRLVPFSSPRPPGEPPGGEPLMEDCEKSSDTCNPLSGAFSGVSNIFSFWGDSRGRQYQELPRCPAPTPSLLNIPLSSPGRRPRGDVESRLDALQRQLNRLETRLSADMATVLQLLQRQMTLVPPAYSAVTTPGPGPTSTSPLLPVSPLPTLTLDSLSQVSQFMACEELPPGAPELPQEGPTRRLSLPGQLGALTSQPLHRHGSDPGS
# Chain of Cytochrome P450 2C9 (P11712 whole entry): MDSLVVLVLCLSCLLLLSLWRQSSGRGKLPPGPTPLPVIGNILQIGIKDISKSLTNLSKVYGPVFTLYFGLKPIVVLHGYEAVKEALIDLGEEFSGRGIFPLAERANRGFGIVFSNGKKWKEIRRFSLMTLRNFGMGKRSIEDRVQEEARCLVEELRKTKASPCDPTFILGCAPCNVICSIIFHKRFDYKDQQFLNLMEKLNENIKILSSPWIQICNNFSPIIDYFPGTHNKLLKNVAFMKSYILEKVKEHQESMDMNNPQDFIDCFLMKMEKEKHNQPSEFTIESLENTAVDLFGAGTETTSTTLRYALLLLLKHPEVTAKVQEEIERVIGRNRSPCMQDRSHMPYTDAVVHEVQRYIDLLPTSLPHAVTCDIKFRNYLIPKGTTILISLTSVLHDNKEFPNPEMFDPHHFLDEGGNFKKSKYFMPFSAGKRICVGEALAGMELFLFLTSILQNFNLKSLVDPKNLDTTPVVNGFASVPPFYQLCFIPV
# Chain of Cytochrome P450 2C19 (P33261 whole entry): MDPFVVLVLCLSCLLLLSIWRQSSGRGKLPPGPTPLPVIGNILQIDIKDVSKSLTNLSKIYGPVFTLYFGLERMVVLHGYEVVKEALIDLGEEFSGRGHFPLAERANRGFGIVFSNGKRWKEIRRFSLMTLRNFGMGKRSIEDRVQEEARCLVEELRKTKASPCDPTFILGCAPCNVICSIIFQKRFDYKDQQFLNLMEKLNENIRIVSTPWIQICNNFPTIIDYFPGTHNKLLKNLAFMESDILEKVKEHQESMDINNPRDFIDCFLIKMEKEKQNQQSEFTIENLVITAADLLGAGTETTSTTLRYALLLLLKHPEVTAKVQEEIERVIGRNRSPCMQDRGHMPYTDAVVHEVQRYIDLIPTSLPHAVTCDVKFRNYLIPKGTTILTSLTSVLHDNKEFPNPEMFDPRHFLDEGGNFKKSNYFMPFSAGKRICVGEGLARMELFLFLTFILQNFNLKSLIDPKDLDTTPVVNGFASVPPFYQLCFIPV
# Chain of Cytochrome P450 2D6 (P10635 whole entry): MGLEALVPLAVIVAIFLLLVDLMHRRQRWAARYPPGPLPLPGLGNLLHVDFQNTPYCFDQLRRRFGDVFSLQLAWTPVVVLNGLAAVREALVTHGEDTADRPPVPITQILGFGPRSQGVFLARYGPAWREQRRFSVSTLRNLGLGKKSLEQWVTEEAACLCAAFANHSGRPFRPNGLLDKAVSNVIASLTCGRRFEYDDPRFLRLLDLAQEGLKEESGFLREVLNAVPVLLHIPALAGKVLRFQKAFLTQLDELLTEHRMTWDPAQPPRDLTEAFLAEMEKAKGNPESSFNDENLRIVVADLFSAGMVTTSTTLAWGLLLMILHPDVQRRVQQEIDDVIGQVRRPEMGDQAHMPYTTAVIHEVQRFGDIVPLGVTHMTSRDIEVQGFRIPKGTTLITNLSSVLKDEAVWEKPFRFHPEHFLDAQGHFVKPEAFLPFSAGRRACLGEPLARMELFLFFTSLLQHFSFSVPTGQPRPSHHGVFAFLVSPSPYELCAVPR
# Chain of Cytochrome P450 3A4 (P08684 whole entry): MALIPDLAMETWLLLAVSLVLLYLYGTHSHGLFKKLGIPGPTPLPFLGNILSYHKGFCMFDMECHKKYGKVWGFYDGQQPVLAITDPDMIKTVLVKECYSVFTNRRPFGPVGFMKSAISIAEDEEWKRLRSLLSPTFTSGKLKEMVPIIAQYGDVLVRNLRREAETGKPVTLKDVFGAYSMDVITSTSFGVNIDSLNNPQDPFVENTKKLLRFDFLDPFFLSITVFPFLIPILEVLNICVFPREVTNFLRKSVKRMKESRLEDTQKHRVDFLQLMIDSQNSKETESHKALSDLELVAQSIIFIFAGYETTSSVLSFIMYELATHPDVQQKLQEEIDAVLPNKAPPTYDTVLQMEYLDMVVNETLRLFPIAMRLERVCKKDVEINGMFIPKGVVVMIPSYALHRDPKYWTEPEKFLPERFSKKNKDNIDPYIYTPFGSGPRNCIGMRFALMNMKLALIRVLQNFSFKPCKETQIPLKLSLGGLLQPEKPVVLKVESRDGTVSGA
structure (smiles),measurement,setting,value
CCn1ncc2c1CCC(Nc1nc3c(-c4ccc(OC)nc4)cccn3n1)C2 (stereo not drawn),IC50,Gamma-secretase [1],90 nM
CCn1ncc2c1CCC(Nc1nc3c(-c4cncc(Cl)c4)cccn3n1)C2 (stereo not drawn),IC50,Gamma-secretase [1],40 nM
CCn1ncc2c1CCC(Nc1nc3c(-c4cccc(Cl)c4)cccn3n1)C2 (stereo not drawn),IC50,Gamma-secretase [1],40 nM
CCn1ncc2c1CC[C@@H](Nc1nc3c(-c4ccc(F)cc4C)cccn3n1)C2,IC50,Gamma-secretase [1],40 nM
same,IC50,[2],40 nM
same,IC50,Gamma-secretase [3],> 30000 nM
same,"fraction unbound at 5 h, 1 µM",[4],0.012
same,Papp A→B at 1 µM,[5],78 ×10⁻⁶ cm/s
same,Ratio,[6],0.7
same,inhibition at 1 µM,hERG (KCNH2) [7],8%
same,inhibition at 10 µM,hERG (KCNH2) [8],39%
same,IC50,Cytochrome P450 3A4,> 50000 nM
same,IC50,Cytochrome P450 2D6,> 50000 nM
same,IC50,Cytochrome P450 2C9,25000 nM
same,IC50,Cytochrome P450 2C8,9500 nM
same,IC50,Cytochrome P450 2C19,36000 nM
same,clearance,[9],40 mL/min/kg
same,MRT,[10],36 min
same,Vd,[11],1.5 L/kg
same,concentration at 3 h,[12],2680 nM
same,concentration at 3 h,[13],2990 nM
same,concentration at 3 h,[14],2600 nM
same,Ratio,[15],0.9
same,Kp at 3 h,[16],1.1
same,Cp(f),[17],30 nM
same,Activity,Rattus norvegicus [18],53%
same,Activity,Rattus norvegicus [19],47%
same,Activity,Rattus norvegicus [20],5%
same,Activity,Rattus norvegicus [21],3%
Cc1cc(F)ccc1-c1cccn2nc(NC3CCc4c(cnn4C)C3)nc12 (stereo not drawn),IC50,Gamma-secretase [1],380 nM
CCn1ncc2c1CCC(Nc1nc3c(-c4ccccc4Cl)cccn3n1)C2 (stereo not drawn),IC50,Gamma-secretase [1],60 nM
CCCCCn1ncc2c1CCC(Nc1nc3c(-c4ccc(F)cc4C)cccn3n1)C2 (stereo not drawn),IC50,Gamma-secretase [1],> 30000 nM
CCCCn1ncc2c1CCC(Nc1nc3c(-c4ccc(F)cc4C)cccn3n1)C2 (stereo not drawn),IC50,Gamma-secretase [1],2770 nM
CCn1ncc2c1CCC(Nc1nc3c(-c4ccccc4)cccn3n1)C2 (stereo not drawn),IC50,Gamma-secretase [1],70 nM
CCn1ncc2c1CCC(Nc1nc3c(-c4cccnc4)cccn3n1)C2 (stereo not drawn),IC50,Gamma-secretase [1],350 nM
CCCn1ncc2c1CCC(Nc1nc3c(-c4ccc(F)cc4C)cccn3n1)C2 (stereo not drawn),IC50,Gamma-secretase [1],60 nM
Cc1cc(F)ccc1-c1cccn2nc(NC3CCc4c(cnn4CC(C)C)C3)nc12 (stereo not drawn),IC50,Gamma-secretase [1],3400 nM
CCc1nn(C)c2c1CCC(Nc1nc3c(-c4ccc(F)cc4C)cccn3n1)C2 (stereo not drawn),IC50,Gamma-secretase [1],3130 nM
CCn1nc(Cl)c2c1CCC(Nc1nc3c(-c4ccc(F)cc4C)cccn3n1)C2 (stereo not drawn),IC50,Gamma-secretase [1],750 nM
CCn1ncc2c1CCC(Nc1nc3c(-c4ccc(Cl)cc4)cccn3n1)C2 (stereo not drawn),IC50,Gamma-secretase [1],60 nM
Cc1cc(F)ccc1-c1cccn2nc(NC3CCc4[nH]ncc4C3)nc12 (stereo not drawn),IC50,Gamma-secretase [1],4570 nM
CCn1ncc2c1CCC(Nc1nc3c(-c4cnccc4OC)cccn3n1)C2 (stereo not drawn),IC50,Gamma-secretase [1],120 nM
CCn1nnc2c1CCC(Nc1nc3c(-c4ccc(F)cc4C)cccn3n1)C2 (stereo not drawn),IC50,Gamma-secretase [1],2200 nM
